Screens from PubChem.
m5-HT2A agonist: mouse HTR2A agonism via beta-arrestin recruitment; P35363; CHO-K1 mHTR2A beta-arrestin complementation, luminescence; percent of 30 µM serotonin response; activation, % at 7.6 µM; hit rate 0.66% among 360,000;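 active means activation above a run cutoff, the mean activation of all tested compounds plus 3 SD, cut at about 14% in these data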;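 further: 0% = plate median of compound wells and 100% = 30 µM serotonin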
MC4R ag barr: human MC4R agonism via beta-arrestin. U2OS MC4R beta-arrestin complementation, luminescence; percent of melanotan II response, DMSO zero. P32245. AID 540308. hit rate 0.98% among 360,000. activation, % at 8.9 µM;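 active means activation above a per-plate cutoff, the mean activation of sample wells on that plate plus 3 SD, cut at about 8% in these data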
beta cell repl: inducers of beta-cell replication in MIN6 cells; MIN6 cells proliferation, ATPlite luminescence, 48 h; cells starved in 0.2% serum; 100% = growth in 10% serum; proliferation, % at 10 µM; hit rate 0.29% among 330,000;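 active means compounds whose signal lies at least 3.5 SD above the mean of all wells on their plate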;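 further: 0% = DMSO-treated cells in low-serum medium and 100% = 10% serum control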
MC4R antagonist: human MC4R antagonism in cAMP assay. P32245. MC4R-expressing cells, MTII-stimulated cAMP, LANCE TR-FRET. inhibition, % at 6.5 µM. hit rate 0.48% among 360,000. AID 540295;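 active means inhibition above its plate's cutoff, the mean of tested wells on that plate plus 3 SD, cut at about 29% in these data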;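 further: 0% = Melanotan II alone and 100% = Melanotan II plus saturating MCL0020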
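Material: human MC4R-expressing U2OS cells. Probe or stimulus: Melanotan II challenge. Dosing: 6.5 µM single dose. Times: 30-min compound, 1-h challenge, 1-h detection, room temperature. Technique: TR-FRET with Eu-cAMP and labeled anti-cAMP, 671 nm. Replication: singlicate.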
ANO1 activ: mouse TMEM16A channel activation, primary screen. Q8BHY3. HEK293 TMEM16A/YFP-H148Q/I152L, iodide quench fluorescence; active compounds read low. B-score at 10 µM. hit rate 0.3% among 340,000. AID 623877;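 active means fluorescence-ratio B-score plate-corrected deviation score at least 3 library SD below zero, with starting fluorescence score within 5 deviations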;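 further: channel opened by trigger with iodide after compound preincubation; score built on the fluorescence ratio of max minus min over baseline; more negative score means more quench and so TMEM16A activation or potentiation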
ANO1 block: blocks the mouse calcium-activated chloride channel TMEM16A; AID 588511; hit rate 1.2% among 310,000; Q8BHY3; HEK293 TMEM16A/YFP iodide influx fluorescence, ionomycin; normalized B-score (activity score, 25-100; higher = stronger inhibition) at 10 µM;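 active means ratio plate-corrected score three or more library SD toward inhibition, starting fluorescence score within five deviations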;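 further: score derived from kinetic fluorescence span divided by baseline fluorescence per well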
MC4R barr ag: human MC4R beta-arrestin agonism confirmation; shares compounds with MC4R ag barr; U2OS MC4R beta-arrestin recruitment, luminescence; scaled DMSO 0%, Melanotan II 100%; activation, % at 8.9 µM; hit rate 31% among 2,400; AID 602192;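 active means mean activation across replicates above the hit cutoff set in the earlier primary screen, cut at about 8% in these data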
MOR-DOR barr ag: counter-screen for MC4R agonists: agonists of mu-delta opioid heterodimer. U2OS PathHunter beta-arrestin, beta-gal luminescence; percent of deltorphin B response, DMSO zero. shares compounds with MC4R ag barr. activation, % at 9.2 µM. hit rate 5.8% among 2,400. AID 602194;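 active means mean activation across replicates exceeds the hit threshold derived in the earlier primary screen, cut at about 18% in these data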;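 further: 100% = deltorphin B at 0.9 µM final and 0% = DMSO alone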
Target sequence (P35372 whole entry, looked up): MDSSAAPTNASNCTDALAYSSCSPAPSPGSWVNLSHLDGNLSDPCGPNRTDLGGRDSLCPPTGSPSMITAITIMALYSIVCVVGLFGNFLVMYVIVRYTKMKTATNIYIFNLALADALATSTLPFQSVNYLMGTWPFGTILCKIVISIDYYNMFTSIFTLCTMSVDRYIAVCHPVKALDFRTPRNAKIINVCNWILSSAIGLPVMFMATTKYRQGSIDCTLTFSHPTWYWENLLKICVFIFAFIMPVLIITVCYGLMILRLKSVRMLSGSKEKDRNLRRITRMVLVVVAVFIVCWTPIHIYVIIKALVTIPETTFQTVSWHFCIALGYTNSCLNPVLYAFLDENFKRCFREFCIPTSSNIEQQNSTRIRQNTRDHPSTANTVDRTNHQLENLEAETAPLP
Target sequence (P41143 whole entry, looked up): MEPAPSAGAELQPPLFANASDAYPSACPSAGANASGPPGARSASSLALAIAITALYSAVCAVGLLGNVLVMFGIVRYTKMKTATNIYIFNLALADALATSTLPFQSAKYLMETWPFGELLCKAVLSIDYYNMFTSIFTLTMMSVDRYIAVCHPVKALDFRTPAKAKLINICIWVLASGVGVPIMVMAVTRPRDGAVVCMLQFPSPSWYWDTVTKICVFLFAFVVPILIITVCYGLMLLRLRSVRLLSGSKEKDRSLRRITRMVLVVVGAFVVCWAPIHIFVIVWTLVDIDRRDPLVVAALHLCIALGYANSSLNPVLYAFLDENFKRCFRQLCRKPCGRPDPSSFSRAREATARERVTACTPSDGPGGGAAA
The depositor's hits bear a star; i = inactive; nt = not tested or not shown. A selection: hits, their analogues and other compounds. The true share with any hit is near 3.4%.

SMILES | m5-HT2A agonist | MC4R ag barr | beta cell repl | MC4R antagonist | ANO1 activ | ANO1 block | MC4R barr ag | MOR-DOR barr ag
COc1ccccc1CCC(=O)Nc1nccs1 | 13.3 | 0.5 | -3.0 | 6.9 | i | i | nt | nt
CC(=O)Nc1cc(-c2cccc(C(=O)N(C)C)c2)cn2c(-c3ccc(F)c(Cl)c3)cnc12 | -5.6 | 16.1* | nt | 8.8 | nt | nt | 23.5* | 1.8
COc1cc(OC)cc(-c2noc(-c3csc([C@@H]4C[C@H](O)[C@@H](CO)O4)n3)n2)c1 | 3.9 | 0.2 | nt | 1.1 | nt | nt | nt | nt
CCOC(=O)C1=C(C)N(C)C(=S)NC1c1c(OCC)ccc2ccccc12 (centres undefined) | 3.9 | 20.8* | -3.8 | -1.2 | i | i | -0.5 | 5.8
O=C(Nc1nnc(COc2ccccc2F)s1)Nc1ccccc1F | 7.3 | 12.0* | -1.9 | 16.0 | i | i | 5.9 | 9.6
CC(C)CCNC(=O)c1ccc(-c2ccccc2)cc1 | nt | nt | -2.7 | nt | nt | i | nt | nt
COc1ccc(CCNCC(O)COc2ccc(Cl)cc2)cc1OC (centres undefined) | -7.3 | -2.2 | -1.3 | -1.9 | i | i | nt | nt
COCCn1c(=NC(=O)/C=C/c2cccs2)sc2cc(NC(C)=O)ccc21 | 2.0 | 10.1* | -0.8 | 9.4 | i | i | 1.2 | 7.3
NC(=O)c1ccsc1NC(=O)c1ccc(S(=O)(=O)N2CCCC2)cc1 | -1.9 | 0.2 | 3.0 | 3.5 | i | i | nt | nt
COCC(=O)N1C[C@H]2CON(C)[C@H]2C[C@H]1c1cccc(-c2ccccc2)c1 | 6.2 | -0.9 | nt | -0.7 | nt | nt | nt | nt
COc1ccc(Cl)cc1NC(=O)CC(=O)Nc1cc(Cl)ccc1OC | 1.8 | 3.6 | 0.0 | 3.0 | i | i | nt | nt
COc1ccccc1N/C=C(\C#N)c1nc2ccccc2[nH]1 | -3.7 | 11.1* | 0.4 | 4.2 | i | i | 0.7 | 4.7
O=C(NCc1ccco1)c1cc(-c2cccs2)nc2ccccc12 | -0.5 | -0.9 | -0.7 | 0.2 | i | i | nt | nt
CC(=O)Nc1sc2c(c1C(c1ccc(Cl)cc1)N1CCOCC1)CCCC2 (centres undefined) | -4.4 | -0.3 | -3.1 | 17.6 | i | i | nt | nt
COc1ccc(C2=Nc3ccccc3N(C(=O)c3cccnc3)C2C(=O)NC(C)(C)C)cc1 (centres undefined) | 4.2 | nt | nt | nt | nt | nt | nt | nt
CCOc1ccc(-c2nnc3n2N=C(c2ccc(OC)cc2)CS3)cc1 | 1.4 | 12.2* | 1.7 | -6.9 | i | i | 2.6 | 6.7
Clc1cccc(-c2nc3nc4ccccc4nc3n2Cc2ccccc2)c1 | -0.2 | 23.8* | -1.8 | 6.5 | i | i | 1.0 | 4.6
Oc1ccccc1-c1nc(NCc2ccco2)c2ccccc2n1 | -0.4 | 13.1* | -1.8 | -5.5 | i | i | 5.8 | 3.3
CCN1CCN(C(=O)/C=C/c2ccc(C(C)C)cc2)CC1 | -7.9 | -3.4 | -3.1 | 6.4 | i | i | nt | nt
NC(Cc1ccc(Cl)cc1)c1csc(NC(=O)Nc2ccccc2-c2ccccc2)n1 (centres undefined) | 4.0 | 19.3* | nt | 12.7 | nt | nt | 11.3* | 8.9
CC(C)(C)C1CCC(C(=O)Nc2ccccc2)CC1 (centres undefined) | 0.3 | 10.4* | -4.3 | -4.6 | i | i | 1.5 | 6.0
O=C(CSc1n[nH]c(=O)n1-c1ccccc1)Nc1ccccc1 | -1.9 | 0.0 | 1.8 | 16.4 | i | i | nt | nt
O=C(OCC(=O)N(Cc1ccccc1)Cc1ccccc1)c1cccc(O)c1 | 0.1 | 9.7* | -3.0 | 2.6 | i | nt | 0.5 | 6.6
Cc1nnc(SCC(=O)N(CC(C)C)c2c(N)n(Cc3ccccc3)c(=O)[nH]c2=O)n1N | 7.1 | -1.1 | 2.9 | 0.8 | i | i | nt | nt
CCCCOCCCNC(=O)C[C@@H]1C[C@@]2(C(=O)OCC)CCCC=C2N(Cc2ccc(Cl)cc2Cl)C1=O | -4.5 | nt | nt | nt | nt | nt | nt | nt
SMILES | m5-HT2A agonist | MC4R ag barr | beta cell repl | MC4R antagonist | ANO1 activ | ANO1 block | MC4R barr ag | MOR-DOR barr ag
COc1cccc(/C=N/NC(=O)CCn2c3ccccc3c3ccccc32)c1 | 11.5 | 14.2* | -3.4 | 1.9 | i | i | 4.2 | 7.1
COc1ccc(NC(=O)c2oc3ccccc3c2NC(=O)C2CC2)c(OC)c1 | -1.9 | 3.4 | 0.2 | -1.4 | i | i | nt | nt
Cc1cc([N+](=O)[O-])ccc1P(=O)(O)c1ccc([N+](=O)[O-])cc1C | -4.3 | -2.2 | nt | 8.6 | i | nt | nt | nt
COc1cc2nc(SCC(N)=O)n(CCC3=CCCCC3)c(=O)c2cc1OC | 9.6 | 12.1* | -2.1 | 6.5 | i | i | 8.4* | 5.9
Oc1cccc(C(O)CNCc2ccc(OCc3ccc(Cl)cc3Cl)cc2)c1 (centres undefined) | 7.1 | 13.8* | -5.4 | 0.0 | i | i | 27.2* | 15.3
Cc1ccc(S(=O)(=O)NCCNc2ccc(Br)c(C)c2)cc1 | -1.9 | 18.2* | -3.8 | 1.9 | i | nt | 4.2 | 6.7
Cc1ccc(-c2c(C#N)c(N)n3c(nc4ccccc43)c2C#N)cc1 | 4.5 | 2.8 | -3.7 | 5.8 | i | i | nt | nt
CN1C(=O)/C(=C/c2cc3c(cc2Br)OCO3)NC1=S | 5.5 | 10.9* | 1.7 | -13.4 | i | i | 0.1 | 3.2
CC1CCN(S(=O)(=O)c2ccc(C(=O)OCc3ccc4c(c3)OCO4)cc2)CC1 | -1.0 | 11.8* | 1.8 | 7.8 | i | i | 6.6 | 2.6
COc1ccc(S(=O)(=O)NCC(c2cccnc2)N2CCN(c3ccccc3)CC2)cc1C (centres undefined) | 3.5 | 1.7 | -2.4 | -4.6 | i | i | nt | nt
CC(C)(C)c1nn(-c2ccccc2)c2[nH]c(=O)c(CNCc3ccc4c(c3)OCO4)cc12 | -0.6 | 15.9* | -4.3 | 6.0 | i | i | 13.9* | 9.6
O=C(COC(=O)c1n[nH]c2ccccc12)NC(=O)NC12CC3CC(CC(C3)C1)C2 | 3.8 | 18.3* | -2.8 | 1.8 | i | i | 2.9 | 6.7
Cc1ccc(OCCn2c(C)c(/C=N/n3cnnc3)c3ccccc32)cc1 | -8.2 | 16.4* | -1.7 | -1.5 | i | i | 4.1 | 5.8
CC(=O)Nc1cc(-c2ccc(N(C)C)cc2)cn2c(-c3ccc(F)c(Cl)c3)cnc12 | 6.4 | 70.7* | nt | 2.2 | nt | nt | 200.3* | 10.2
O=C(COc1ccc(-n2ccnc2)cc1)Nc1cccc(F)c1 | 4.3 | 2.6 | -3.0 | -0.7 | i | i | nt | nt
N#C/C(=C/c1ccc(N2CCCCC2)o1)C(=O)Nc1ccc(Cl)cc1 | 2.7 | 10.5* | -0.2 | -4.2 | i | i | 0.7 | 6.3
